Measurements reported in the array DNA melting data of Ke et al. (doi:10.1101/2024.01.08.574731).

Experiments:
[1] = melting temperature; fluorescence melt of hairpins on a sequencing array, two-state fit, raised by 9.35 °C to match UV melts; conditions: sodium 0.088 M
Summary of the method: (§1)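 Cy3 signals were normalised both to pre-quench Cy3 and to control constructs. They came from library hairpins carrying annealed Cy3 and quencher oligos on a sequenced MiSeq flow cell, imaged in 50 mM Na-HEPES pH 8.0, 25 mM NaCl, in 2.5 °C steps up to 60 °C. Bootstrapped two-state fits gave melting temperature and folding enthalpy, and four replicates were combined by inverse variance. Fitted temperatures were then raised by 9.35 °C to match UV melts.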

[2] = folding enthalpy; higher = less favourable; fluorescence melt of hairpins on a sequencing array, two-state fit; conditions: sodium 0.088 M
Summary of the method: as §1

Sequence	Tm [1] [°C]	folding enthalpy [2] [kcal/mol]
GCAGTAGGAAACTGCTGC ((((.((....)).))))	57	-31
GCAGTCGAAAGACATGC ((((((....))).)))	51.5	-24.1
GCAGTCGAAAGACATTGC ((((((....)))..)))	38.1	-17.1
GCAGTCGGAAACAACTGC (((((.(....).)))))	46.1	-32.9
GCAGTGCGAAAGCAAGGC ((..(((....)))..))	56.7	-16.1
GCAGTGCGAAAGCCCAGC ((.(.((....)).).))	38	-15.4
GCAGTGCGAAAGCCGTGC (((..((....))..)))	46.4	-21.1
GCAGTGCGAAAGCCTTGC (((..((....))..)))	47.6	-15.2
GCAGTGCGAAAGCTGTGC (((..((....))..)))	50.2	-19.4
GCAGTGCGAAAGCTTTGC (((..((....))..)))	51.2	-14
GCAGTGGGAAACCACTAC (.(((((....))))).)	41.1	-12.9
GCAGTGGGAAACCGTTGC (((..((....))..)))	38.1	-19.4
GCAGTGGGAAACTGCTGC ((((..(....)..))))	58.1	-27.6
GCAGTGTCGAAAGACTGC (((..(((....))))))	48.3	-23
GCAGTTACGAAAGTATGC (((..(((....))))))	33.9	-21.6
GCAGTTCGAAAGAAATGC (((.(((....))).)))	54.2	-36.8
GCAGTTGCGAAAGCATGC (((..(((....))))))	42	-16.8
GCAGTTGGAAACAGTTGC (((..((....))..)))	29.7	-13.8
GCATACACGAAAGTGTGC (((..(((....))))))	45.9	-16.1

Sequence	Tm [1] [°C]	folding enthalpy [2] [kcal/mol]
GCATACCGAAAGGTGTGC (((.(((....))).)))	63.3	-43.2
GCATACGAAAGTAACTGC ((((((....)))..)))	31.1	-13.6
GCATACGAAAGTAATGC ((((((....))).)))	50.1	-35.4
GCATACGAAAGTACTGC ((((((....))).)))	41.4	-22.4
GCATACGAAAGTACTTGC ((((((....)))..)))	30.8	-11.7
GCATACGAAAGTAGATGC ((((((....)))..)))	41.1	-27.1
GCATACGAAAGTAGGTGC ((((((....)))..)))	40.4	-27.1
GCATAGCGAAAGCAATGC ((((.((....)).))))	60.4	-23.1
GCATAGCGAAAGCCGTGC (((..((....))..)))	39.6	-17.5
GCATAGCGAAAGCGAAGC ((.(.((....)).).))	58.1	-22.6
GCATAGCGAAAGCGTTGC (((..((....))..)))	56.8	-27.1
GCATAGCGAAAGCTAAGC ((.((((....)))).))	51.2	-16.2
GCATAGCGAAAGCTGGGC ((..(((....)))..))	56.5	-18.1
GCATAGCGAAAGCTTTGC (((.(((....))).)))	53.4	-41.9
GCATAGGAAACTATGC ((((((....))))))	53.7	-35.4
GCATAGGGAAACTTGTGC (((.(.(....).).)))	29.9	-13
GCATATGCGAAAGCATGC (((..(((....))))))	48.2	-14.8
GCATATGGAAACATACGC ((.((((....)))).))	35.4	-26.3
